In ChEMBL document CHEMBL1156565, “Discovery of (R)-4-(8-fluoro-2-oxo-1,2-dihydroquinazolin-3(4H)-yl)-N-(3-(7-methyl-1H-indazol-5-yl)-1-oxo-1-(4-(piperidin-1-yl)piperidin-1-yl)propan-2-yl)piperidine-1-carboxamide (BMS-694153): a potent antagonist of the human calcitonin gene-related peptide receptor for migraine with rapid and …” (J Med Chem, 2008):
≈ marks a conversion by molar mass, not a printed value. Values belong to the compound of their own block, whether it stands above or below them. Calls of active or inactive are those of the source. The rule behind the calls is not given here.

Tests used:
Cytochrome P450 3A4 [1] = target: T1, Cytochrome P450 3A4 (Homo sapiens, UniProt P08684); assay: Inhibition of recombinant CYP3A4 expressed in insect microsomes after 45 mins in presence of BZR substrate; assay type: ADME, Microsome
T1 sequence (P08684 whole entry): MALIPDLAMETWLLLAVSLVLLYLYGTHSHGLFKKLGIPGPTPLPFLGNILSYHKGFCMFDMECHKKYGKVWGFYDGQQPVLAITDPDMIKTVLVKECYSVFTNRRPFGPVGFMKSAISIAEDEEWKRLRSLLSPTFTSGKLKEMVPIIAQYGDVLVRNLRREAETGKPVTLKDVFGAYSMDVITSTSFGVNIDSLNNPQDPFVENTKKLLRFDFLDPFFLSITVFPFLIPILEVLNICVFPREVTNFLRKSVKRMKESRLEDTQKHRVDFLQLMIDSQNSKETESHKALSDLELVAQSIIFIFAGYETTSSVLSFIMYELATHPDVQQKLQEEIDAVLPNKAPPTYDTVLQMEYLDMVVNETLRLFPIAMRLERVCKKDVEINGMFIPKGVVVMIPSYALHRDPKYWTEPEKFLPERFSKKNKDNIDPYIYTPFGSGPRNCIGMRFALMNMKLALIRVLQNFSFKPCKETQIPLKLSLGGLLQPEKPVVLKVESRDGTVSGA

[2] = Aqueous solubility of compound; assay type: physicochemical; conditions: buffer
Method in brief: (§1)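 Aqueous solubility measured over pH 1.0-6.8.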

[3] = target: T2, Calcitonin gene-related peptide type 1 receptor (Homo sapiens, UniProt O60894+Q16602); assay: Displacement of [I125]CGRP from human CGRP receptor in SK-N-MC cells; assay type: cell-based
T2 sequence (Q16602 whole entry, one chain of several): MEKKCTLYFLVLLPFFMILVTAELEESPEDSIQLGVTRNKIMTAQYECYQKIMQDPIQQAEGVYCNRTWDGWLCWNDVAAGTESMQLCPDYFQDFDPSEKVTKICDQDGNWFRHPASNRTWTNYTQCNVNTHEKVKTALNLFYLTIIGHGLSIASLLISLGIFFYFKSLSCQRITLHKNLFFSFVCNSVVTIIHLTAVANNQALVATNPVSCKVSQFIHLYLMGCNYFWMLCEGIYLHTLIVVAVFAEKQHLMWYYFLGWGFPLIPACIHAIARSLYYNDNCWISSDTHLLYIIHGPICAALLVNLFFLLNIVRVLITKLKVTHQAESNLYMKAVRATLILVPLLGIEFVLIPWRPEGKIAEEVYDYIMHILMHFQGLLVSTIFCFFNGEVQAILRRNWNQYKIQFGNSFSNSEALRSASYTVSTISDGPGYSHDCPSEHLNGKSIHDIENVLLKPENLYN

Cytochrome P450 3A4 [4] = target: T1, Cytochrome P450 3A4; assay: Inhibition of recombinant CYP3A4 expressed in insect microsomes after 20 mins in presence of BFC substrate; assay type: ADME, Microsome
[5] = Aqueous solubility of compound at pH 5; assay type: physicochemical
Calcitonin receptor = target: T3, Calcitonin receptor (Homo sapiens, UniProt P30988); assay: Displacement of [125I]calcitonin from calcitonin receptor in human T47D cells; assay type: cell-based
T3 sequence (P30988 whole entry): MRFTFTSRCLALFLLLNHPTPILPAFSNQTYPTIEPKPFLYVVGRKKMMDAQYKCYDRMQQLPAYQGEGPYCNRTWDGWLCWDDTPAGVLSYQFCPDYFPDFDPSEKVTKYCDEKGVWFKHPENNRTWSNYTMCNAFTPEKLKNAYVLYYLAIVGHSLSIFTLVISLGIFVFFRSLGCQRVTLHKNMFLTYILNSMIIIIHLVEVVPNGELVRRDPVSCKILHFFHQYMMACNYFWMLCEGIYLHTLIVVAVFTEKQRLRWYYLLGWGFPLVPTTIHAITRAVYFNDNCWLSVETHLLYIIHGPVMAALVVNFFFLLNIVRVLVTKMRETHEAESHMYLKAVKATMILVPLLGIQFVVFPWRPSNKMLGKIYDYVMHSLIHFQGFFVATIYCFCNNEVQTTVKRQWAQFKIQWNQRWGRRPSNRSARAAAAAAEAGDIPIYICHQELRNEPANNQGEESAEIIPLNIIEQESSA

Oryctolagus cuniculus [6] = assay: Total AUC in New Zealand white rabbit at 0.1 mg/kg, intranasally; assay type: ADME, organism-based; set-up: route nasal, time AUCmax, dose 0.1 mg/kg; conditions: in vivo, inhaled_or_intranasal
Method in brief: (§2)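 Rabbits dosed intranasally by spraying a solution into the nasal cavity. Plasma concentrations followed for up to 24 h. Bioavailability was calculated against an iv leg given at 0.5 mg/kg.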

[7] = Aqueous solubility of compound at pH 1 to 6.8; assay type: physicochemical; method in brief: as §1
[8] = target: Calcitonin gene-related peptide type 1 receptor (Rattus norvegicus, UniProt Q63118+Q9JJ74); assay: Displacement of [I125]CGRP from rat CGRP receptor
Calcitonin gene-related peptide type 1 receptor (Rattus norvegicus, UniProt Q63118+Q9JJ74), sequence (Q63118 whole entry, one chain of several): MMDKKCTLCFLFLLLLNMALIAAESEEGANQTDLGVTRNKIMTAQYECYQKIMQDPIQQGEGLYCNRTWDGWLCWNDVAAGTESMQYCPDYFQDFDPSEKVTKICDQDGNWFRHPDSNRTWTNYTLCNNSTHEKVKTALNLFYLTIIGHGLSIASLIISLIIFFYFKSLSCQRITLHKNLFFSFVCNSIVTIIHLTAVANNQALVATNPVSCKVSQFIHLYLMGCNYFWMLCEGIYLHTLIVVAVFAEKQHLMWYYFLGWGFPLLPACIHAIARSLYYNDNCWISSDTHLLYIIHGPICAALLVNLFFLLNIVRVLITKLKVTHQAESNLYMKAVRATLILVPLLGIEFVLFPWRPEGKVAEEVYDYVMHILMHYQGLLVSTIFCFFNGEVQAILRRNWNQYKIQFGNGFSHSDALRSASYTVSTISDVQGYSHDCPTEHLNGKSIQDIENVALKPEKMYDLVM

[9] = Intrinsic permeability across human Caco-2 cells; assay type: ADME, cell-based; conditions: read-out: IP
[10] = Displacement of [I125]AMY from amylin 3 receptor expressed in CHO cells; assay type: cell-based
[11] = Volume of distribution at steady state in New Zealand white rabbit at 0.5 mg/kg, iv; assay type: ADME, organism-based, Oryctolagus cuniculus; set-up: dose 0.5 mg/kg, route intravenous; conditions: in vivo, read-out: Vdss
Method in brief: (§3)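 Rabbits given an iv dose of 0.5 mg/kg as the reference leg for intranasal dosing. Clearance, Vss and terminal half-life were derived from the plasma concentration-time profile.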

[12] = Ex vivo inhibition of human alpha CGRP-induced artery dilation in human intracranial artery preincubated for 30 mins; assay type: functional
Method in brief: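 Wire-mounted human intracranial artery rings were preincubated 30 min with a single antagonist concentration (0.1-30 nM). They were then contracted with 10 mM K+ and given increasing hαCGRP to full relaxation. The CGRP curve shift was analysed by Schild analysis.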

Callithrix jacchus [13] = assay: Inhibition of human alpha CGRP-induced increase in facial blood flow in marmoset at 0.01 mg/kg, sc after 15 mins by laser Doppler flowmetry; assay type: functional, organism-based; set-up: dose 0.01 mg/kg
Method in brief: (§4)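 Anesthetized marmosets received iv hαCGRP (10 µg/kg) at -30, 15, 60 and 105 min. Antagonist was given sc at 0 min. Facial blood flow changes were measured by laser Doppler flowmetry and compared with vehicle-treated animals.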

Callithrix jacchus [14] = assay: Inhibition of human alpha CGRP-induced increase in facial blood flow in marmoset at 0.003 mg/kg, sc by laser Doppler flowmetry; assay type: functional, organism-based; set-up: dose 0.003 mg/kg; method in brief: as §4
[15] = Bioavailability in sc dosed Sprague-Dawley rat in presence of PBS vehicle; assay type: ADME, organism-based; conditions: in vivo
[16] = Ex vivo effect on basal artery tension in human coronary artery assessed as contractility; assay type: functional, tissue-based
Method in brief: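 Contractility was measured in wire-mounted ex vivo human artery rings at up to 10 µM compound. Serotonin (10 µM) was added at the end of each session to give maximal contraction.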

Oryctolagus cuniculus [17] = assay: Total AUC in New Zealand white rabbit at 0.5 mg/kg, iv; assay type: ADME, organism-based; set-up: dose 0.5 mg/kg, route intravenous, time AUCmax; conditions: in vivo; method in brief: as §3
[18] = Tmax in New Zealand white rabbit at 0.5 mg/kg, iv; assay type: ADME, organism-based, Oryctolagus cuniculus; set-up: dose 0.5 mg/kg, route intravenous; conditions: in vivo; method in brief: as §3
[19] = Ex vivo reversal of human alpha CGRP-induced artery dilation in human intracranial artery; assay type: functional
Method in brief: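 Human intracranial artery rings were wire-mounted on a force transducer and contracted with 10 mM KCl. They were then fully dilated with 1 nM hαCGRP. Antagonist was added cumulatively in half-log increments to reverse the dilation.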

Cytochrome P450 2C9 = Cytochrome P450 2C9 (Homo sapiens, UniProt P11712); assay: Inhibition of human recombinant CYP2C9 expressed in insect microsomes
Cytochrome P450 2C9, sequence (P11712 whole entry): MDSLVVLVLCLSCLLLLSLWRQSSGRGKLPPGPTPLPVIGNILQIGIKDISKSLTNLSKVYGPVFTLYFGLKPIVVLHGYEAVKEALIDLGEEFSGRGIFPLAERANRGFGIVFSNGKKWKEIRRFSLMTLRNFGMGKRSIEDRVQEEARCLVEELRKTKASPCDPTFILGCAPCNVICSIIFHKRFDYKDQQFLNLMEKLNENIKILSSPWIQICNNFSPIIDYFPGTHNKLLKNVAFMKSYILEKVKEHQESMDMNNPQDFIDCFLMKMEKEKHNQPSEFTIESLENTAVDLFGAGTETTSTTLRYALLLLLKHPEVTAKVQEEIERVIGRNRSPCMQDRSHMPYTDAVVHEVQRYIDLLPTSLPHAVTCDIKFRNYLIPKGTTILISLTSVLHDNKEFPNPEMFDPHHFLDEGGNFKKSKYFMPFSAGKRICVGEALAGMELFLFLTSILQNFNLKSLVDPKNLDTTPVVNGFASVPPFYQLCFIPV

[20] = Tmax in New Zealand white rabbit at 0.1 mg/kg, intranasally; assay type: ADME, organism-based, Oryctolagus cuniculus; set-up: dose 0.1 mg/kg; conditions: in vivo, inhaled or intranasal; method in brief: as §2
[21] = Bioavailability in sc dosed cynomolgus monkey; assay type: ADME, organism-based, Macaca fascicularis; conditions: in vivo
Method in brief: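 Cynomolgus monkeys dosed subcutaneously in PG:D5W vehicle to determine bioavailability.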

Oryctolagus cuniculus [22] = assay: Bioavailability in New Zealand white rabbit at 0.1 mg/kg, intranasally; assay type: ADME, organism-based; conditions: in vivo, inhaled_or_intranasal, 1.0 mg/kg, in the assay text read “1.0 mg/kg” for “0.1 mg/kg”; method in brief: as §2
Callithrix jacchus [23] = assay: Inhibition of human alpha CGRP-induced increase in facial blood flow in marmoset at 0.01 mg/kg, sc after 60 and 105 mins by laser Doppler flowmetry; assay type: functional, organism-based; set-up: dose 0.01 mg/kg
Method in brief: (§5)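 Anesthetised marmosets received hRCGRP 10 µg/kg IV at 45 min intervals (-30, 15, 60 and 105 min); antagonist given SC at 0 min (dose range 0.003-0.03 mg/kg), vehicle-treated group run in parallel. Facial blood flow increase after each CGRP challenge read by laser Doppler flowmetry; plasma drug levels sampled at the 15 min test time.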

[24] = Total AUC in New Zealand white rabbit at 0.3 mg/kg, intranasally; assay type: ADME, organism-based, Oryctolagus cuniculus; set-up: time AUCmax, route nasal, dose 0.3 mg/kg; conditions: in vivo, inhaled or intranasal; method in brief: as §2
[25] = Tmax in New Zealand white rabbit at 0.3 mg/kg, intranasally; assay type: ADME, organism-based, Oryctolagus cuniculus; set-up: dose 0.3 mg/kg; conditions: in vivo, inhaled or intranasal; method in brief: as §2
[26] = Clearance in New Zealand white rabbit at 0.5 mg/kg, iv; assay type: ADME, organism-based, Oryctolagus cuniculus; set-up: dose 0.5 mg/kg, route intravenous; conditions: in vivo; method in brief: as §3
[27] = Displacement of [I125]AM from adrenomedullin 2 receptor expressed in CHO cells; assay type: cell-based
[28] = Bioavailability in New Zealand white rabbit at 0.3 mg/kg, intranasally; assay type: ADME, organism-based, Oryctolagus cuniculus; conditions: in vivo, inhaled or intranasal; method in brief: as §2
[29] = Fraction unbound in human serum at 10 uM; assay type: ADME, cell-free
Method in brief: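 Serum protein binding measured in vitro with compound at 10 µM.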

[30] = Cmax in New Zealand white rabbit at 1.0 mg/kg, intranasally; conditions: in vivo, inhaled or intranasal
[31] = Bioavailability in intratracheally dosed Sprague-Dawley rat; assay type: ADME, organism-based; conditions: in vivo, inhaled or intranasal
[32] = Displacement of [I125]AMY from amylin 1 receptor expressed in CHO cells; assay type: cell-based
[33] = Displacement of [I125]AM from adrenomedullin 1 receptor expressed in CHO cells; assay type: cell-based
Oryctolagus cuniculus [34] = assay: Cmax in New Zealand white rabbit at 0.5 mg/kg, iv; assay type: ADME, organism-based; set-up: dose 0.5 mg/kg, route intravenous; conditions: in vivo; method in brief: as §3
[35] = target: T2, Calcitonin gene-related peptide type 1 receptor; assay: Antagonist activity at human CGRP receptor in SK-N-MC cells assessed as inhibition of CGRP-stimulated cAMP production
[36] = Half life in New Zealand white rabbit at 0.5 mg/kg, iv; assay type: ADME, organism-based, Oryctolagus cuniculus; set-up: dose 0.5 mg/kg, route intravenous; conditions: in vivo; method in brief: as §3
[37] = Oral bioavailability in Sprague-Dawley rat; assay type: ADME, organism-based; conditions: in vivo
Callithrix jacchus [38] = assay: Inhibition of human alpha CGRP-induced increase in facial blood flow in marmoset at 0.03 mg/kg, sc after 15, 60 and 105 mins by laser Doppler flowmetry; assay type: functional, organism-based; set-up: dose 0.03 mg/kg; method in brief: as §5
[39] = Oral bioavailability in cynomolgus monkey; assay type: ADME, organism-based, Macaca fascicularis; conditions: in vivo
[40] = Drug level in New Zealand white rabbit after 24 hrs; assay type: ADME, organism-based, Oryctolagus cuniculus; conditions: in vivo, read-out: Drug uptake
Method in brief: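 Plasma level of drug in rabbits measured 24 h after intranasal dosing of a sprayed solution.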

[41] = Displacement of [I125]CGRP from marmoset CGRP receptor; set-up: species or system Callithrix jacchus
Cytochrome P450 2C19 = Cytochrome P450 2C19 (Homo sapiens, UniProt P33261); assay: Inhibition of human recombinant CYP2C19 expressed in insect microsomes
Cytochrome P450 2C19, sequence (P33261 whole entry): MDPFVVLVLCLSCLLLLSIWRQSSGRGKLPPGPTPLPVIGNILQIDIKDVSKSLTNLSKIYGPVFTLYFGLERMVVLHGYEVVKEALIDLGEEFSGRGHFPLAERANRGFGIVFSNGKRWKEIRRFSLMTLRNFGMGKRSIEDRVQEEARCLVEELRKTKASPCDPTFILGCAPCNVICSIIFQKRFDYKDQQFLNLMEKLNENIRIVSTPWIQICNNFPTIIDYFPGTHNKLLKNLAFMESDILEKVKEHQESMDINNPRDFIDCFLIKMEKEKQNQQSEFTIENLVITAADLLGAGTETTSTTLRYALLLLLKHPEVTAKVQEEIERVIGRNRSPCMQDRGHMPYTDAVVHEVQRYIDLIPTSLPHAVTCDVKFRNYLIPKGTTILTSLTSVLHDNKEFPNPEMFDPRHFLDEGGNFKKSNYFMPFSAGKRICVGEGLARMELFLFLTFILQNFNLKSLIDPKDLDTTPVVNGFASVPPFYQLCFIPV

[42] = Cmax in New Zealand white rabbit at 0.3 mg/kg, intranasally; assay type: ADME, organism-based, Oryctolagus cuniculus; set-up: route nasal, dose 0.3 mg/kg; conditions: in vivo, inhaled or intranasal; method in brief: as §2
[43] = Bioavailability in sc dosed Sprague-Dawley rat in presence of PG:D5W vehicle; assay type: ADME, organism-based; conditions: in vivo
Method in brief: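 Rats dosed subcutaneously in PG:D5W vehicle to determine bioavailability.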

IC50 (Cytochrome P450 3A4 [1]): 84 nM | Activity [2]: Not Active | Ki [3]: 0.55 nM | IC50 (Cytochrome P450 3A4 [4]): 870 nM
SMILES: O=C(N[C@H](Cc1csc2ccccc12)C(=O)N1CCC(N2CCCCC2)CC1)N1CCC(N2Cc3ccccc3NC2=O)CC1

solubility [5]: 15 mg/mL (≈ 23.9 mM) | Ki [3]: 0.01 nM
SMILES: Cc1cc(C[C@@H](NC(=O)N2CCC(N3Cc4ccccc4NC3=O)CC2)C(=O)N2CCC(N3CCCCC3)CC2)cc2cn[nH]c12

Ki (Calcitonin receptor): > 5000 nM | AUC (Oryctolagus cuniculus [6]): 1.3 µM·h | solubility [7]: > 500 mg/mL | Ki [8]: > 1000 nM | Papp [9]: < 1.5 ×10⁻⁶ cm/s | Vd [11]: 2.7 L/kg | bioavailability [15]: 43% | EC50 [16]: 311 nM | AUC (Oryctolagus cuniculus [17]): 1.1 µM·h | Tmax [18]: 1.98 min | EC50 [19]: 0.06 nM | IC50 (Cytochrome P450 2C9): > 40000 nM | Tmax [20]: 10.2 min | bioavailability [21]: 76% | F (Oryctolagus cuniculus [22]): 59% | AUC [24]: 0.36 µM·h | Tmax [25]: 10.2 min | clearance [26]: 13 mL/min/kg | bioavailability [28]: 55.2% | fraction unbound at 10 µM [29]: 0.35 | Cmax [30]: 1200 nM | bioavailability [31]: 73% | Cmax (Oryctolagus cuniculus [34]): 8200 nM | EC50 [35]: 0.0345 nM | half-life [36]: 660 min | bioavailability [37]: ≤ 0.3% | Ki [3]: 0.0128 nM | bioavailability [39]: ≤ 0.3% | concentration at 24 h [40]: > 10 nM | Ki [41]: 0.078 nM | IC50 (Cytochrome P450 2C19): > 40000 nM | Cmax [42]: 360 nM | bioavailability [43]: 81%
SMILES: Cc1cc(C[C@@H](NC(=O)N2CCC(N3Cc4cccc(F)c4NC3=O)CC2)C(=O)N2CCC(N3CCCCC3)CC2)cc2cn[nH]c12
Ki [10]: > 5000 nM | Kb [12]: 0.028 nM | Activity (Callithrix jacchus [13]): inactive | Activity (Callithrix jacchus [14]): inactive | Activity (Callithrix jacchus [23]): Active | Ki [27]: > 5000 nM | Ki [32]: > 500 nM | Ki [33]: > 5000 nM | Activity (Callithrix jacchus [38]): Active

IC50 (Cytochrome P450 3A4 [1]): 4000 nM | Activity [2]: Not Active | IC50 (Cytochrome P450 3A4 [4]): > 40000 nM
SMILES: O=C(N[C@H](Cc1ccc2[nH]ncc2c1)C(=O)N1CCC(N2CCCCC2)CC1)N1CCC(N2Cc3ccccc3NC2=O)CC1
